Test results from ChEMBL document CHEMBL5038593, “Rational Design and Synthesis of Novel Dual PROTACs for Simultaneous Degradation of EGFR and PARP” (J Med Chem, 2021).
Blank lines part the entries; values can stand above or below the compound they belong to. Activity calls are given as the source filed them. No cut-off for these calls is given here.

Tests used:
[1] = target: T1, Protein cereblon/Epidermal growth factor receptor (Homo sapiens) (UniProt P00533+Q96SW2); experiment: Protac activity at CRBN/EGFR in human SW1990 cells assessed as induction of EGFR degradation at 1 to 50 uM incubated for 24 hrs by Western blot analysis; assay type: cell-based; settings: dose 1-50 µM
Procedure, shortened: (§1)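 SW1990 cells grown in high-glucose DMEM (25 mM glucose) with 10% FBS, 5% CO₂, 37 °C. Seeded and left 24 h, then exposed to DMSO or compound. Cells washed in PBS, lysed in RIPA, and cleared at 13 000 rpm for 15 min. Protein measured by BCA. 20−40 μg run on 10% SDS-PAGE, moved to PVDF, blocked 1 h in 5% milk or BSA, primary antibodies 1:1000 overnight at 4 °C, ECL detection.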

[2] = target: T2, Protein cereblon/Poly [ADP-ribose] polymerase 1 (Homo sapiens) (UniProt P09874+Q96SW2); experiment: Protac activity at CRBN/PARP-1 in human SW1990 cells assessed as induction of PARP-1 degradation at 1 to 50 uM incubated for 24 hrs by Western blot analysis; assay type: cell-based; settings: dose 1-50 µM; procedure, shortened: as §1
[3] = system: NCI-H1299; experiment: cells; assay type: functional, cell-based; settings: Homo sapiens, NCI-H1299, 72 h
[4] = target: T2, Protein cereblon/Poly [ADP-ribose] polymerase 1 (Homo sapiens); experiment: Protac activity at CRBN/PARP-1 in human SW1990 cells assessed as decrease of PARP-1 expression level at 1 to 50 uM pretreated with proteasome inhibitor MG132 for 4 hr followed by incubation with compound for 24 hrs by Western blot analysis; assay type: cell-based; settings: dose 1-50 µM; procedure, shortened: as §1
[5] = target: Poly [ADP-ribose] polymerase 1 (Homo sapiens, UniProt P09874); experiment: Binding affinity to human GST-tagged PARP-1 ART domain (788 to 1014 residues) expressed in Escherichia coli BL21 (DE3) assessed as dissociation constant incubated for 30 mins by microscale thermophoresis analysis
[6] = target: T2, Protein cereblon/Poly [ADP-ribose] polymerase 1 (Homo sapiens); experiment: Protac activity at CRBN/PARP-1 in human SW1990 cells assessed as induction of PARP-1 degradation at 5 uM measured after 6 to 48 hrs by Western blot analysis; assay type: cell-based; settings: time 6-48 hrs, TDE = time-dependent effect; procedure, shortened: as §1
[7] = target: T1, Protein cereblon/Epidermal growth factor receptor (Homo sapiens); experiment: Protac activity at CRBN/EGFR in human SW1990 cells assessed as induction of EGFR degradation at 5 uM measured after 6 to 48 hrs by Western blot analysis; assay type: cell-based; settings: time 6-48 hrs, TDE = time-dependent effect; procedure, shortened: as §1
[8] = target: T1, Protein cereblon/Epidermal growth factor receptor (Homo sapiens); experiment: Protac activity at CRBN/EGFR in human SW1990 cells assessed as decrease in EGFR expression level at 1 to 50 uM pretreated with proteasome inhibitor MG132 for 4 hr followed by incubation with compound for 24 hrs by Western blot analysis; assay type: cell-based; settings: dose 1-50 µM; procedure, shortened: as §1
[9] = target: Epidermal growth factor receptor (Homo sapiens, UniProt P00533); experiment: biochemical; assay type: cell-based
[10] = target: T3, von Hippel-Lindau disease tumor suppressor/Poly [ADP-ribose] polymerase 1 (Homo sapiens) (UniProt P09874+P40337); experiment: Protac activity at VHL/PARP-1 in human NCI-H1299 cells assessed as decrease of PARP-1 degradation at up to 15 uM pretreated with proteasome inhibitor MG132 for 4 hr followed by incubation with compound for 6 hrs by Western blot analysis; assay type: cell-based; settings: dose microM <=15, time 6.0 hrs
Procedure, shortened: (§2)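 NCI-H1299 cells grown in high-glucose DMEM with 10% FBS at 37 °C, 5% CO₂. Compound given after 24 h seeding. Lysis in RIPA, BCA protein assay, 20−40 μg on 10% SDS-PAGE, PVDF transfer, primary antibodies 1:1000 overnight at 4 °C, ECL. EGFR, p-EGFR and PARP probed.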

[11] = target: T4, von Hippel-Lindau disease tumor suppressor/Epidermal growth factor receptor (Homo sapiens) (UniProt P00533+P40337); experiment: Protac activity at VHL/EGFR in human NCI-H1299 cells assessed as induction of EGFR degradation at 4 uM incubated for 6 hrs by Western blot analysis; assay type: cell-based; procedure, shortened: as §2
[12] = target: T4, von Hippel-Lindau disease tumor suppressor/Epidermal growth factor receptor (Homo sapiens); experiment: Protac activity at VHL/EGFR in human NCI-H1299 cells assessed as decrease in EGFR degradation at up to 15 uM pretreated with proteasome inhibitor MG132 for 4 hr followed by incubation with compound for 6 hrs by Western blot analysis; assay type: cell-based; settings: dose microM <=15, time 6.0 hrs; procedure, shortened: as §2
[13] = target: T3, von Hippel-Lindau disease tumor suppressor/Poly [ADP-ribose] polymerase 1 (Homo sapiens); experiment: Protac activity at VHL/PARP-1 in human NCI-H1299 cells assessed as induction of PARP degradation at 4 uM incubated for 6 hrs by Western blot analysis; assay type: cell-based; procedure, shortened: as §2
[14] = target: T3, von Hippel-Lindau disease tumor suppressor/Poly [ADP-ribose] polymerase 1 (Homo sapiens); experiment: Protac activity at VHL/PARP-1 in human A-431 cells assessed as induction of PARP-1 degradation at 0.8 to 20 uM incubated for 36 hrs by Western blot analysis; assay type: cell-based; settings: dose 0.8-20 µM
[15] = target: T3, von Hippel-Lindau disease tumor suppressor/Poly [ADP-ribose] polymerase 1 (Homo sapiens); experiment: Protac activity at VHL/PARP-1 in human NCI-H1299 cells assessed as induction of PARP degradation at 0.47 uM incubated for 36 hrs by Western blot analysis relative to control
[16] = target: T4, von Hippel-Lindau disease tumor suppressor/Epidermal growth factor receptor (Homo sapiens); experiment: Protac activity at VHL/EGFR in human A-431 cells assessed as induction of EGFR degradation at 0.8 to 20 uM incubated for 36 hrs by Western blot analysis; assay type: cell-based; settings: dose 0.8-20 µM
[17] = target: T4, von Hippel-Lindau disease tumor suppressor/Epidermal growth factor receptor (Homo sapiens); experiment: Protac activity at VHL/EGFR in human NCI-H1299 cells assessed as induction of EGFR degradation by measuring reduction in p-EGFR level at 15 uM incubated for 36 hrs by Western blot analysis; assay type: cell-based; procedure, shortened: as §2

T1 sequence (P00533 25-1210 limits assumed): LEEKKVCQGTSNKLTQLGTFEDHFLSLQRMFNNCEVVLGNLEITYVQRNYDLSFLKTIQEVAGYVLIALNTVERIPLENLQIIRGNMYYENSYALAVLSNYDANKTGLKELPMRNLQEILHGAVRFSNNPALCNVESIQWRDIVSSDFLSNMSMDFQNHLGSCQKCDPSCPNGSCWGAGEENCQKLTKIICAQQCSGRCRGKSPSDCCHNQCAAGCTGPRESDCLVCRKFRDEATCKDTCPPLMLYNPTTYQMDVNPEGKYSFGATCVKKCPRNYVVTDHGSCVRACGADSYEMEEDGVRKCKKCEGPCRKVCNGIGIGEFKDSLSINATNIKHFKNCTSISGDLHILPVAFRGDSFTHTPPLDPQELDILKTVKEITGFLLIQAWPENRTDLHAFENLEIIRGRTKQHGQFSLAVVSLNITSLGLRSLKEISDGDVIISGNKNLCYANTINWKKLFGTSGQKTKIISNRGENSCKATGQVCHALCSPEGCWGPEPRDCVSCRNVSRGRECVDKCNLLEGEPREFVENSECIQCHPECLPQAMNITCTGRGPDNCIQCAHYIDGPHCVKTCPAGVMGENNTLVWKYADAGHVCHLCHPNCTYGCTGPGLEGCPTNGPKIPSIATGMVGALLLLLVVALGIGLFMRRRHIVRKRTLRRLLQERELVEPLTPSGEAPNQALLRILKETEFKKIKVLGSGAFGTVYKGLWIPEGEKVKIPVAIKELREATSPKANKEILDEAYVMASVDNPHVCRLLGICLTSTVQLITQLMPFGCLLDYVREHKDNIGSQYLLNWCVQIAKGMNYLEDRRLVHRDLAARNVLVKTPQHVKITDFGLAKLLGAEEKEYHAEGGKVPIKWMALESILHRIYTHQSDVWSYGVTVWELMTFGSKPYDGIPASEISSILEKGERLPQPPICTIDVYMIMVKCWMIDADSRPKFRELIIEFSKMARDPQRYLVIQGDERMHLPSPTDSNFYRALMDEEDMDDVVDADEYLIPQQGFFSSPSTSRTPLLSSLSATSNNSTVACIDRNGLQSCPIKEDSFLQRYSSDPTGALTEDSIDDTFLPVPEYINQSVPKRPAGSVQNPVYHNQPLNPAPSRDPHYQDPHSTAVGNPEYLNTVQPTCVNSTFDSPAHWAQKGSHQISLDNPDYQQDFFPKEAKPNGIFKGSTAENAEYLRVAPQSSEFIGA
T1 sequence (Q96SW2 whole entry partner): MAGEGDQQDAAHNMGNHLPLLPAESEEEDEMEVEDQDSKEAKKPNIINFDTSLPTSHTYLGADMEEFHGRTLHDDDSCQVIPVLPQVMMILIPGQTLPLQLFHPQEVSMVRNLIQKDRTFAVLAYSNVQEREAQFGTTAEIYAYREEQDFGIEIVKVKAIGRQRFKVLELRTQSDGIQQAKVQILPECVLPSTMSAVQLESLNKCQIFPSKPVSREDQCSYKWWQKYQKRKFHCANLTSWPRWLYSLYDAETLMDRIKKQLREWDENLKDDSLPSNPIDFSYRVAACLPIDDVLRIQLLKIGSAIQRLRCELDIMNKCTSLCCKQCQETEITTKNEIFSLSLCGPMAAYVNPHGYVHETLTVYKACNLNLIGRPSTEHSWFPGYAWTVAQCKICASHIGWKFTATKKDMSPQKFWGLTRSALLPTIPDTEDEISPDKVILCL
T4 sequence (P00533 25-1210 limits assumed): as the sequence (P00533 25-1210 limits assumed) above
T4 sequence (P40337 whole entry partner): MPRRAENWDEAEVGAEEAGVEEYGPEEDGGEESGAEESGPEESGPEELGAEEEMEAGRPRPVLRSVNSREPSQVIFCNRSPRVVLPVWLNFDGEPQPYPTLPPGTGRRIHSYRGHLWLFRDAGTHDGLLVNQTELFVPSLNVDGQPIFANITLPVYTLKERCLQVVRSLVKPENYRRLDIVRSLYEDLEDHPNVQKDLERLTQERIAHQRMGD
T2 sequence (P09874 2-1014 limits assumed): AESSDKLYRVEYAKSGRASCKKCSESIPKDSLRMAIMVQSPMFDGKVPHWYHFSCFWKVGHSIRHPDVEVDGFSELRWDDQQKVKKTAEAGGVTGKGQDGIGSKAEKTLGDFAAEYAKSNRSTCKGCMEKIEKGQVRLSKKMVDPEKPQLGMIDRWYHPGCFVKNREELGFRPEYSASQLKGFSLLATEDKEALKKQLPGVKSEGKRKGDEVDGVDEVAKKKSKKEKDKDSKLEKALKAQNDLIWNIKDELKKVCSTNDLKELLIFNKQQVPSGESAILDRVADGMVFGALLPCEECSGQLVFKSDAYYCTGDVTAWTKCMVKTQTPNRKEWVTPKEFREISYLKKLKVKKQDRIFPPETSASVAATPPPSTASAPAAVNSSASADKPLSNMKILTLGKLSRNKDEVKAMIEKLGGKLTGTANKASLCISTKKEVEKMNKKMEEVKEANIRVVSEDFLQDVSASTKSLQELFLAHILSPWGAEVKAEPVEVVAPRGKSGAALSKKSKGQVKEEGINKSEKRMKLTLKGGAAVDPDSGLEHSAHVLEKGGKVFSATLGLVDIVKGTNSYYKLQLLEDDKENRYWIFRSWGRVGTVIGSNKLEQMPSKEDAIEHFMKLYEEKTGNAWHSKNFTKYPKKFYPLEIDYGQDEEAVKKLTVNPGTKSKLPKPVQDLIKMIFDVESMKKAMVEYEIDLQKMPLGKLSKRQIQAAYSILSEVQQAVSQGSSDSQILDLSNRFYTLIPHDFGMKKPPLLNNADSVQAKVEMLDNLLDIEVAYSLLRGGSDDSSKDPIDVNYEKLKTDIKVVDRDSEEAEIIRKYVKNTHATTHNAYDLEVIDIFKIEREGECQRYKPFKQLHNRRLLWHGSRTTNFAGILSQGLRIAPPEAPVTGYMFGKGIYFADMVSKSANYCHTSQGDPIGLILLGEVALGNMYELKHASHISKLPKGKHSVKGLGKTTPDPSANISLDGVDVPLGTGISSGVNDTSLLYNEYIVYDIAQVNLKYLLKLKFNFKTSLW
T2 sequence (Q96SW2 whole entry partner): as the sequence (Q96SW2 whole entry partner) above
Sequence of Poly [ADP-ribose] polymerase 1 (P09874 whole entry, the tested form may be a part): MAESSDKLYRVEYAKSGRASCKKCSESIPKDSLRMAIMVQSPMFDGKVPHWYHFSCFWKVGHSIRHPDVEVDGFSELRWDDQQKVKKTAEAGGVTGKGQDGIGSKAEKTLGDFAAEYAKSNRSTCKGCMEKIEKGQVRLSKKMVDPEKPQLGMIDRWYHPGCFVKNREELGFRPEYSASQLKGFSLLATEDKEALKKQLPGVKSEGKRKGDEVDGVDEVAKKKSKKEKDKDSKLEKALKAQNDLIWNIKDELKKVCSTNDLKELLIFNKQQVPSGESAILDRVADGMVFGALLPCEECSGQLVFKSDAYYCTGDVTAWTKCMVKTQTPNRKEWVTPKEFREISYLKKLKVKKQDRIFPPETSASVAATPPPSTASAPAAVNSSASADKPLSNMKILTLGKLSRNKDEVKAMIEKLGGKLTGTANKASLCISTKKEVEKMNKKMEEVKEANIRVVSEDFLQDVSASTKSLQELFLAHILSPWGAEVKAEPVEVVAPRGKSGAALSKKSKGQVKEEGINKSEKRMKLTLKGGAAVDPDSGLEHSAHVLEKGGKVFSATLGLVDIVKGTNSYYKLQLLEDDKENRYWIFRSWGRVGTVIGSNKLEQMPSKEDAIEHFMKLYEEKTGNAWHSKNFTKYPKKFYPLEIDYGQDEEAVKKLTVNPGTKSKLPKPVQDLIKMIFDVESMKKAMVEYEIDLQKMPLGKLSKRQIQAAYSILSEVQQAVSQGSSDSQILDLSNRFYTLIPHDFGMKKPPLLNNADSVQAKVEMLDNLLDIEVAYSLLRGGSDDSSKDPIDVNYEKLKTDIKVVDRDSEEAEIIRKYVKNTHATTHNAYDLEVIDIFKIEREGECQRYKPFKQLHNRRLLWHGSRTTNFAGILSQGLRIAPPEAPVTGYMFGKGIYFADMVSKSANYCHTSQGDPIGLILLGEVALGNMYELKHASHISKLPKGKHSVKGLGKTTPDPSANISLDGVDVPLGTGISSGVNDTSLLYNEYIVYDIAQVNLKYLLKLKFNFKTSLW

SMILES: COc1cc2ncnc(Nc3ccc(F)c(Cl)c3)c2cc1OCCCCCC(=O)NC(COCc1cn(CCOCCOCCNc2cccc3c2C(=O)N(C2CCC(=O)NC2=O)C3=O)nn1)C(=O)NCCCCCC(=O)N1CCN(C(=O)c2cc(Cc3n[nH]c(=O)c4ccccc34)ccc2F)CC1 (centres undefined)
- Activity [1]: Active
- Activity [2]: Active

SMILES: O=C(c1cc(Cc2n[nH]c(=O)c3ccccc23)ccc1F)N1CCN(C(=O)C2CC2)CC1 [OLAPARIB]
- IC50 [3]: 35.9 µM

SMILES: COc1cc2ncnc(Nc3ccc(F)c(Cl)c3)c2cc1OCC(=O)NC(Cc1ccc(OCc2cn(CCOCCNc3cccc4c3C(=O)N(C3CCC(=O)NC3=O)C4=O)nn2)cc1)C(=O)N1CCN(C(=O)c2cc(Cc3n[nH]c(=O)c4ccccc34)ccc2F)CC1 (centres undefined)
- Activity [4]: Active
- Kd [5]: 7.89 µM
- Activity [1]: Active
- Activity [2]: Active
- Activity [6]: Tde
- Activity [7]: Tde
- Activity [8]: Active
- Kd [9]: 2.74 µM

SMILES: COc1cc2ncnc(Nc3ccc(F)c(Cl)c3)c2cc1OCCCC(=O)NCc1cn(CCOCCNc2cccc3c2C(=O)N(C2CCC(=O)NC2=O)C3=O)nn1 (centres undefined)
- Activity [1]: Active

SMILES: COc1cc2ncnc(Nc3ccc(F)c(Cl)c3)c2cc1OCCCCCC(=O)NC(COCc1cn(CCCC(=O)N[C@H](C(=O)N2C[C@H](O)C[C@H]2C(=O)NCc2ccc(-c3scnc3C)cc2)C(C)(C)C)nn1)C(=O)NCCCCCC(=O)N1CCN(C(=O)c2cc(Cc3n[nH]c(=O)c4ccccc34)ccc2F)CC1 (some centres undefined)
- Kd [5]: 12.8 µM
- Activity [10]: Active
- IC50 [3]: 19.9 µM
- Activity [11]: Active
- Activity [12]: Active
- Activity [13]: Active
- Activity [14]: Active
- Activity [15]: 50%
- Activity [16]: Active
- Activity [17]: Active
- Kd [9]: 5.47 µM

Next, values leading:

- Activity [1]: Active
- Activity [2]: Active
SMILES: O=C1CCC(N2C(=O)c3cccc(NCCOCCn4cc(CCC(=O)N5CCN(C(=O)c6cc(Cc7n[nH]c(=O)c8ccccc78)ccc6F)CC5)nn4)c3C2=O)C(=O)N1 (centres undefined)

- Activity [1]: Active
- Activity [2]: Active
SMILES: COc1cc2ncnc(Nc3ccc(F)c(Cl)c3)c2cc1OCCCC(=O)NC(COCc1cn(CCOCCNc2cccc3c2C(=O)N(C2CCC(=O)NC2=O)C3=O)nn1)C(=O)NCCCC(=O)N1CCN(C(=O)c2cc(Cc3n[nH]c(=O)c4ccccc34)ccc2F)CC1 (centres undefined)

- Activity [1]: Active
- Activity [2]: Active
SMILES: COc1cc2ncnc(Nc3ccc(F)c(Cl)c3)c2cc1OCCCC(=O)NC(COCc1cn(CCOCCNc2cccc3c2C(=O)N(C2CCC(=O)NC2=O)C3=O)nn1)C(=O)N1CCN(C(=O)c2cc(Cc3n[nH]c(=O)c4ccccc34)ccc2F)CC1 (centres undefined)
